In brackets after ≈: the same amount, converted by molar mass.

In general, MIC refers to the smallest concentration in the dilution series that meets the test's criterion for growth inhibition. A low value points to inhibition by little substance.

What all share (assay type): functional
For one assay, the system named is Salmonella enterica. Briefly: Antimicrobial activity against Salmonella enterica serotype Virchow 3464b by Etest method. The method in brief:
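MIC determined by Etest strips on Müller-Hinton agar; E. coli ATCC 25922 used as the quality-control strain. Donor strain grown aerobically in brain heart infusion. Susceptible/resistant categories assigned from CLSI clinical breakpoints or EUCAST epidemiological cutoffs for cefotaxime, ceftazidime, ceftiofur, cefoxitin and cefuroxime. MICs expressed in μg/ml.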

The subject of assay [1] is Escherichia coli. Briefly: Antimicrobial activity against Escherichia coli ATCC 25922 by Etest method. Put shortly: (§1)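 MICs read from Etest strips on Müller-Hinton agar, in μg/ml. E. coli ATCC 25922 served as the QC strain. Susceptible or resistant calls followed CLSI clinical breakpoints or EUCAST epidemiological cutoffs for cefotaxime, ceftazidime, ceftiofur, cefoxitin and cefuroxime.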

The subject of assay [2] is Escherichia coli. Briefly: Antimicrobial activity against Escherichia coli J5 transconjugants expressing beta lactamase CTX-M-9 isolated from human flora associated C3H rat infected with Salmonella enterica serotype Virchow by Etest method. The method in brief:
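Etest MICs on Müller-Hinton agar, in μg/ml, with ATCC 25922 as QC. E. coli J5 transconjugants were isolated from feces of HFA C3H rats inoculated intragastrically with 8 log10 CFU J5, then Virchow donor 2 h later, and given sterile water by gavage instead of antibiotic. Isolates were selected on Drigalski agar with 250 μg/ml rifampin and 4 μg/ml cefixime and confirmed as J5 carrying blaCTX-M-9 by PCR/PFGE.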

Assay [3] concerns Escherichia coli. Description: Antimicrobial activity against Escherichia coli J5 transconjugants expressing beta lactamase CTX-M-9 isolated from human flora associated C3H rat infected with Salmonella enterica serotype Virchow and treated with Cefixime by Etest method. Put shortly:
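Etest MICs on Müller-Hinton agar, in μg/ml, with ATCC 25922 as QC. Isolates were fecal E. coli J5 transconjugants from human flora-associated C3H rats coinoculated orally with 8 log10 CFU J5, then Virchow donor, and gavaged with cefixime 4 mg/kg twice daily for 8 days. Isolates were picked on Drigalski agar with 250 μg/ml rifampin plus 4 μg/ml cefixime and confirmed by PCR/PFGE and blaCTX-M-9 PCR.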

The test system of assay [4] is Escherichia coli. Briefly: Antimicrobial activity against Escherichia coli J5 by Etest method. Put shortly: as §1
The subject of assay [5] is Escherichia coli. Description: Antimicrobial activity against Escherichia coli J5 transconjugants expressing beta lactamase CTX-M-9 isolated from human flora associated C3H rat infected with Salmonella enterica serotype Virchow and treated with Cefixime-cluvulanic acid by Etest method.

`CCn1cc(C(=O)O)c(=O)c2ccc(C)nc21` [NALIDIXIC ACID]: the MIC in the assay on Salmonella enterica was found to be 256 µg/mL (≈ 1100 µM); against Escherichia coli [1] it was 4 µg/mL (≈ 17.2 µM); against Escherichia coli [2], 4 µg/mL (≈ 17.2 µM); against Escherichia coli [3], 4 µg/mL (≈ 17.2 µM); against Escherichia coli [4] it was 4 µg/mL (≈ 17.2 µM); against Escherichia coli [5], 4 µg/mL (≈ 17.2 µM).
For `CN[C@@H]1[C@H](O[C@H]2[C@H](O[C@H]3[C@H](O)[C@@H](O)[C@H](N=C(N)N)[C@@H](O)[C@@H]3N=C(N)N)O[C@@H](C)[C@]2(O)C=O)O[C@@H](CO)[C@H](O)[C@H]1O` [STREPTOMYCIN], the MIC was found to be 128 µg/mL (≈ 220 µM) against Salmonella enterica; 2 µg/mL (≈ 3.44 µM) in the assay with Escherichia coli [1]; 2 µg/mL (≈ 3.44 µM) with Escherichia coli [2]; 2 µg/mL (≈ 3.44 µM) in the assay on Escherichia coli [3]; 2 µg/mL (≈ 3.44 µM) against Escherichia coli [4]; 2 µg/mL (≈ 3.44 µM) against Escherichia coli [5].
With `C=CC1=C(C(=O)O)N2C(=O)[C@@H](NC(=O)/C(=N\OCC(=O)O)c3csc(N)n3)[C@H]2SC1` [CEFIXIME], the MIC stood at 8 µg/mL (≈ 17.6 µM) in the assay with Salmonella enterica; 0.125 µg/mL (≈ 0.276 µM) against Escherichia coli [1]; 8 µg/mL (≈ 17.6 µM) against Escherichia coli [2]; 8 µg/mL (≈ 17.6 µM) in the assay on Escherichia coli [3]; 0.125 µg/mL (≈ 0.276 µM) against Escherichia coli [4]; 8 µg/mL (≈ 17.6 µM) in the assay on Escherichia coli [5].
As to `CN(C)[C@@H]1C(O)=C(C(N)=O)C(=O)[C@@]2(O)C(O)=C3C(=O)c4c(O)cccc4[C@@](C)(O)[C@H]3C[C@@H]12` [TETRACYCLINE], the MIC stood at 64 µg/mL (≈ 144 µM) against Salmonella enterica; 1 µg/mL (≈ 2.25 µM) in the assay on Escherichia coli [1]; 2 µg/mL (≈ 4.5 µM) against Escherichia coli [2]; 2 µg/mL (≈ 4.5 µM) against Escherichia coli [3]; 1 µg/mL (≈ 2.25 µM) in the assay on Escherichia coli [4]; 4 µg/mL (≈ 9 µM) with Escherichia coli [5].
Take `CO[C@@]1(NC(=O)Cc2cccs2)C(=O)N2C(C(=O)O)=C(COC(N)=O)CS[C@@H]21` [CEFOXITIN]: the MIC was found to be 16 µg/mL (≈ 37.4 µM) against Salmonella enterica; 4 µg/mL (≈ 9.36 µM) against Escherichia coli [1]; 8 µg/mL (≈ 18.7 µM) against Escherichia coli [2]; 16 µg/mL (≈ 37.4 µM) in the assay on Escherichia coli [3]; 4 µg/mL (≈ 9.36 µM) against Escherichia coli [4]; 16 µg/mL (≈ 37.4 µM) in the assay on Escherichia coli [5].
On to `COc1cc(Cc2cnc(N)nc2N)cc(OC)c1OC` [TRIMETHOPRIM], for which the MIC against Salmonella enterica was above 64 µg/mL; against Escherichia coli [1], 0.5 µg/mL (≈ 1.72 µM); against Escherichia coli [2] it was 0.5 µg/mL (≈ 1.72 µM); against Escherichia coli [3], 0.5 µg/mL (≈ 1.72 µM); with Escherichia coli [4], 0.5 µg/mL (≈ 1.72 µM); against Escherichia coli [5], 1 µg/mL (≈ 3.44 µM).
In the case of `CC(C)(O/N=C(\C(=O)N[C@@H]1C(=O)N2C(C(=O)[O-])=C(C[n+]3ccccc3)CS[C@H]12)c1csc(N)n1)C(=O)O` [CEFTAZIDIME], the MIC in the assay on Salmonella enterica turned out to be 8 µg/mL (≈ 14.6 µM); against Escherichia coli [1], 0.125 µg/mL (≈ 0.229 µM); in the assay with Escherichia coli [2], 1 µg/mL (≈ 1.83 µM); in the assay on Escherichia coli [3], 1 µg/mL (≈ 1.83 µM); in the assay with Escherichia coli [4], 0.125 µg/mL (≈ 0.229 µM); with Escherichia coli [5], 1 µg/mL (≈ 1.83 µM).
As for `Cc1cc(NS(=O)(=O)c2ccc(N)cc2)no1` [SULFAMETHOXAZOLE], the MIC is above 512 µg/mL against Salmonella enterica; 8 µg/mL (≈ 31.6 µM) with Escherichia coli [1]; 4 µg/mL (≈ 15.8 µM) in the assay with Escherichia coli [2]; 4 µg/mL (≈ 15.8 µM) against Escherichia coli [3]; 8 µg/mL (≈ 31.6 µM) against Escherichia coli [4]; 4 µg/mL (≈ 15.8 µM) against Escherichia coli [5].
Regarding `CO/N=C(\C(=O)N[C@@H]1C(=O)N2C(C(=O)O)=C(COC(N)=O)CS[C@H]12)c1ccco1` [CEFUROXIME], the MIC with Salmonella enterica is above 32 µg/mL; against Escherichia coli [1] it was 2 µg/mL (≈ 4.71 µM); in the assay on Escherichia coli [2], 16 µg/mL (≈ 37.7 µM); with Escherichia coli [3] it was 8 µg/mL (≈ 18.9 µM); against Escherichia coli [4] it was 2 µg/mL (≈ 4.71 µM); against Escherichia coli [5], 16 µg/mL (≈ 37.7 µM).
In the case of `CO/N=C(\C(=O)N[C@@H]1C(=O)N2C(C(=O)O)=C(COC(C)=O)CS[C@H]12)c1csc(N)n1` [CEFOTAXIME], the MIC against Salmonella enterica was above 8 µg/mL; against Escherichia coli [1] it was 0.03 µg/mL (≈ 0.0659 µM); against Escherichia coli [2], 0.5 µg/mL (≈ 1.1 µM); with Escherichia coli [3], 0.5 µg/mL (≈ 1.1 µM); against Escherichia coli [4], 0.03 µg/mL (≈ 0.0659 µM); against Escherichia coli [5], 0.5 µg/mL (≈ 1.1 µM).
As for `CC1(C)S[C@@H]2[C@H](NC(=O)[C@H](N)c3ccccc3)C(=O)N2[C@H]1C(=O)O` [AMPICILLIN], the MIC was determined as 128 µg/mL (≈ 366 µM) in the assay on Salmonella enterica; 4 µg/mL (≈ 11.4 µM) in the assay on Escherichia coli [1]; 16 µg/mL (≈ 45.8 µM) against Escherichia coli [2]; 16 µg/mL (≈ 45.8 µM) in the assay with Escherichia coli [3]; 4 µg/mL (≈ 11.4 µM) in the assay on Escherichia coli [4]; 16 µg/mL (≈ 45.8 µM) in the assay with Escherichia coli [5].
On to `CO[C@H]1/C=C/O[C@@]2(C)Oc3c(C)c(O)c4c(O)c(c(/C=N/N5CCN(C)CC5)c(O)c4c3C2=O)NC(=O)/C(C)=C\C=C\[C@H](C)[C@H](O)[C@@H](C)[C@@H](O)[C@@H](C)[C@H](OC(C)=O)[C@@H]1C` [RIFAMPIN], for which the MIC against Salmonella enterica was 4 µg/mL (≈ 4.86 µM); in the assay on Escherichia coli [1], 4 µg/mL (≈ 4.86 µM); against Escherichia coli [2] it was above 512 µg/mL; against Escherichia coli [3], above 512 µg/mL; in the assay on Escherichia coli [4], above 512 µg/mL; against Escherichia coli [5], above 512 µg/mL.
Take `CO/N=C(\C(=O)N[C@@H]1C(=O)N2C(C(=O)O)=C(CSC(=O)c3ccco3)CS[C@H]12)c1csc(N)n1` [CEFTIOFUR]: the MIC in the assay on Salmonella enterica is above 8 µg/mL; in the assay on Escherichia coli [1], 0.25 µg/mL (≈ 0.477 µM); in the assay on Escherichia coli [2], 1 µg/mL (≈ 1.91 µM); in the assay on Escherichia coli [3], 1 µg/mL (≈ 1.91 µM); with Escherichia coli [4], 0.25 µg/mL (≈ 0.477 µM); in the assay on Escherichia coli [5], 1 µg/mL (≈ 1.91 µM).

The values are drawn from ChEMBL document CHEMBL1212773, “Transfer of plasmid-mediated CTX-M-9 from Salmonella enterica serotype Virchow to Enterobacteriaceae in human flora-associated rats treated with cefixime” (2010).
